In ChEMBL document CHEMBL1121573, “2-(Aminomethyl)phenols, a new class of saluretic agents. 1. Effects of nuclear substitution” (J Med Chem, 1980):

What was measured:
Canis familiaris [1] = experiment: Compound administered intravenously at a dose of 5 mg/kg was evaluated for salidiuretic activity measured as sodium ion excretion in Dog; Value ranges from 0-99; assay type: ADME, organism-based, Canis lupus familiaris, Urine; design: dose 5 mg/kg, route intravenous; conditions: in vivo, iv
Method in brief: (§1)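 Conditioned female mongrel dogs, postabsorptive, water-loaded (500 mL po) 1 h before sodium pentobarbital anesthesia (30 mg/kg iv). Bladder catheter; creatinine 4 g sc; phosphate–mannitol buffer pH 7.4 infused (3.0 mL/min) throughout. […] Urine Na+ measured; response scored 0–6.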

Rattus norvegicus [2] = experiment: Evaluated for salidiuretic activity measured as sodium ion excretion in Rat, administered orally at a dose of 50 mg/kg; assay type: functional, Urine; design: unit not given beside the values; conditions: route oral
Method in brief: (§2)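 Female Charles-River rats (150–170 g), overnight on sugar diet with water ad libitum. Compound dissolved in DMF, diluted with water containing Tween 80 (final 4% DMF), given po in 5.0 mL; concurrent vehicle placebo. Three rats per metabolism cage; 0–5 h urine analysed for Na+, K+, Cl-. Values: mequiv × 100 per cage, geometric means of three cages per dose; scored 0–6 by Na+.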

[3] = Compound administered orally at a dose of 5 mg/kg was evaluated for salidiuretic activity measured as sodium ion excretion in Rat; assay type: organism-based; design: dose 5 mg/kg; conditions: Urine; method in brief: as §2
Rattus norvegicus [4] = experiment: Compound administered orally at a dose of 1 mg/kg was evaluated for salidiuretic activity measured as sodium ion excretion in Rat; conditions: in vivo, po
Canis familiaris [5] = experiment: Compound administered intravenously at a dose of 5 mg/kg was evaluated for salidiuretic activity measured as sodium ion excretion in Dog; assay type: ADME, organism-based, Canis lupus familiaris, Urine; design: dose 5 mg/kg, route intravenous; conditions: in vivo, iv; method in brief: as §1
[6] = Evaluated for salidiuretic activity measured as sodium ion excretion in Rat, administered orally at a dose of 16.5 mg/kg; assay type: organism-based; design: dose 16.5 mg/kg; conditions: Urine; method in brief: as §2
Canis familiaris [7] = experiment: Salidiuretic activity in dog following i.v. dosing at 5 mg/kg; assay type: functional, Canis lupus familiaris, Urine; design: unit not given beside the values; conditions: route intravenous
Method in brief: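 Conditioned female mongrel dogs, postabsorptive, got a 500 mL oral water load 1 h before pentobarbital anesthesia (30 mg/kg iv). After replicate 15-min control collections, compound was given as an iv stat injection.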

Rattus norvegicus [8] = experiment: Compound administered orally at a dose of 81 mg/kg was evaluated for salidiuretic activity measured as sodium ion excretion in Rat; assay type: ADME, organism-based, Urine; design: dose 81 mg/kg, route oral; unit not given beside the values; conditions: in vivo, po; method in brief: as §2
Canis familiaris [9] = experiment: Compound administered intravenously was evaluated for salidiuretic activity measured as sodium ion excretion in Dog; Value ranges from 250-399; assay type: ADME, organism-based, Canis lupus familiaris, Urine; conditions: in vivo, iv; method in brief: as §1
Canis familiaris [10] = experiment: Compound administered intravenously at a dose of 5 mg/kg was evaluated for salidiuretic activity measured as sodium ion excretion in Dog; Value ranges from 800-899; assay type: ADME, organism-based, Canis lupus familiaris, Urine; design: dose 5 mg/kg, route intravenous; unit not given beside the values; conditions: in vivo, iv; method in brief: as §1
Canis familiaris [11] = experiment: Compound administered intravenously at a dose of 5 mg/kg was evaluated for salidiuretic activity measured as sodium ion excretion in Dog; Value ranges from 100-249; assay type: ADME, organism-based, Canis lupus familiaris, Urine; design: dose 5 mg/kg, route intravenous; conditions: in vivo, iv; method in brief: as §1
Canis familiaris [12] = experiment: Compound administered intravenously was evaluated for salidiuretic activity measured as sodium ion excretion in Dog; Value ranges from 0-99; assay type: ADME, organism-based, Canis lupus familiaris, Urine; conditions: in vivo, iv; method in brief: as §1

Row | Compound | Diuretic activity (Rattus norvegicus [8]) | Diuretic activity (Rattus norvegicus [2]) | Diuretic activity [3] | Diuretic activity [6] | also measured
1 | Cl.NCc1cc(F)cc(Cl)c1O |  |  |  |  | Diuretic activity (Canis familiaris [1]): 0
2 | CC(C)c1cc(Cl)c(O)c(CN)c1.Cl |  | 3.6 | 2.6 | 3.3 | Diuretic activity (Rattus norvegicus [4]): 0.7; Diuretic activity (Canis familiaris [5]): > 900
3 | Cl.NCc1cc(Cl)cc(F)c1O |  |  |  |  | Diuretic activity (Canis familiaris [7]): 250
4 | Cc1c(Cl)c(C(C)(C)C)c(Cl)c(O)c1CN.Cl | 2.9 | 2.4 | 0.5 | 1.4 | 
5 | CC(=O)c1cc(C(C)(C)C)cc(CN)c1O.Cl |  |  |  |  | Diuretic activity (Canis familiaris [9]): 250
6 | Cl.NCc1cc(I)cc(I)c1O | 2.9 | 2.4 | 0.5 | 1.4 | Diuretic activity (Canis familiaris [10]): 800
7 | CC(C)(C)c1cc(Br)c(O)c(CN)c1.Cl |  | 3.9 | 3.6 | 4.2 | Diuretic activity (Rattus norvegicus [4]): 2.1; Diuretic activity (Canis familiaris [5]): > 900
8 | Cl.NCc1c(O)c(Cl)c(Cl)c(Cl)c1Cl |  | 3.3 | 1.4 | 2.7 | Diuretic activity (Canis familiaris [7]): 250
9 | CC(C)(C)c1cc(CN)c(O)c(C(F)(F)F)c1.Cl |  | 3.3 | 1.4 | 2.7 | Diuretic activity (Canis familiaris [10]): 800
10 | CCCc1cc(CN)c(O)c(OC)c1.Cl |  |  |  |  | Diuretic activity (Canis familiaris [7]): 250
11 | Cc1cc(Cl)cc(CN)c1O.Cl |  |  |  |  | Diuretic activity (Canis familiaris [11]): 100
12 | Cl.NCc1cc(-c2ccccc2)cc(Cl)c1O |  |  |  |  | Diuretic activity (Canis familiaris [9]): 250
13 | Cl.NCc1cc(Cl)c(Cl)c(Cl)c1O |  | 3.3 | 1.4 | 2.7 | Diuretic activity (Canis familiaris [7]): 250
14 | Cc1cc(O)c(CN)c(C)c1C.Cl |  |  |  |  | Diuretic activity (Canis familiaris [12]): 0
15 | CC(C)(c1ccccc1)c1ccc(O)c(CN)c1.Cl |  |  |  |  | Diuretic activity (Canis familiaris [7]): 250
16 | CC(C)(C)c1cc(F)c(O)c(CN)c1.Cl |  | 3.3 | 1.4 | 2.7 | Diuretic activity (Canis familiaris [5]): > 900
17 | CC(C)(C)CC(C)(C)c1cc(Cl)c(O)c(CN)c1.Cl |  |  |  |  | Diuretic activity (Canis familiaris [12]): 0
18 | COc1cc(C)cc(CN)c1O.Cl |  |  |  |  | Diuretic activity (Canis familiaris [11]): 100
19 | Cc1cc(N)c(C)c(CN)c1O.Cl.Cl |  |  |  |  | Diuretic activity (Canis familiaris [12]): 0
20 | COc1c(C(C)(C)C)cc(Cl)c(O)c1CN.Cl |  |  |  |  | Diuretic activity (Canis familiaris [9]): 250
21 | Cc1c(Cl)ccc(O)c1CN.Cl |  |  |  |  | Diuretic activity (Canis familiaris [7]): 250
22 | Cl.NCc1cc(Cl)cc(C(=O)O)c1O |  |  |  |  | Diuretic activity (Canis familiaris [7]): 250
23 | Cc1c(Br)c(C)c(CN)c(O)c1Br.Cl |  | 3.3 | 1.4 | 2.7 | Diuretic activity (Canis familiaris [10]): 800
24 | Cc1c(C)c(C)c(CN)c(O)c1C.Cl | 2.9 | 2.4 | 0.5 | 1.4 | Diuretic activity (Canis familiaris [7]): 250
25 | NCc1cc(Cl)ccc1O | 1.5 | 1.2 | 0.3 | 0.5 | Diuretic activity (Canis familiaris [7]): 250
26 | CCCCc1ccc(O)c(CN)c1.Cl | < 0.3 | <0.3 |  |  | Diuretic activity (Canis familiaris [1]): 0
27 | CCCc1cc(C(C)(C)C)cc(CN)c1O.Cl |  |  |  |  | Diuretic activity (Canis familiaris [12]): 0
28 | CCCCc1cc(I)c(O)c(CN)c1.Cl | < 0.3 | <0.2 |  |  | Diuretic activity (Canis familiaris [11]): 100
29 | C=C(CC)C(=O)c1ccc(OCC(=O)O)c(Cl)c1Cl [ETHACRYNIC ACID] | < 0.3 | <0.3 |  |  | Diuretic activity (Canis familiaris [5]): > 900

Second part, led by results:

Row | Diuretic activity (Rattus norvegicus [8]) | Compound | Diuretic activity (Rattus norvegicus [2]) | Diuretic activity [3] | Diuretic activity [6] | also measured
30 | 2.9 | COc1c(C(C)(C)C)cc(I)c(O)c1CN.Cl | 2.4 | 0.5 | 1.4 | Diuretic activity (Canis familiaris [10]): 800
31 | 2.4 | CCOC(=O)c1cc(I)c(O)c(CN)c1.Cl | 1.8 |  |  | Diuretic activity (Canis familiaris [7]): 250
32 | 2.4 | Cl.NCc1cc(Cl)cc(I)c1O | 1.8 | 0.4 | 0.6 | Diuretic activity (Canis familiaris [10]): 800
33 | 2.9 | CCC(C)c1cc(I)c(O)c(CN)c1.Cl (stereo unspecified) | 2.4 | 0.5 | 1.4 | Diuretic activity (Canis familiaris [5]): > 900
34 | 2.9 | CCC(C)(C)c1cc(I)c(O)c(CN)c1.Cl | 2.4 | 0.5 | 1.4 | Diuretic activity (Canis familiaris [10]): 800
